Results gathered from unrelated publications.
Each line is one published result; the experiments were not run side by side.

SMILES | host | medium | route | dose | notes | Tmax [min]
Cc1ccc(OCC(=O)N[C@@H](Cc2c[nH]c3ccccc23)C(=O)OC(C)C)cc1 | male Sprague-Dawley mouse | plasma | intravenous | 10 mg/kg |  | 48
CC[C@H](C)[C@H](NC(=O)[C@H](CCC(=O)O)NC(=O)[C@H](CO)NC(=O)[C@@H](NC(=O)[C@@H](N)CO)C(C)C)C(=O)N[C@@H](CCC(N)=O)C(=O)N[C@@H](CC(C)C)C(=O)N[C@@H](CCSC)C(=O)N[C@@H](Cc1cnc[nH]1)C(=O)N[C@@H](CC(N)=O)C(=O)N[C@@H](CC(C)C)C(=O)NCC(=O)N[C@@H](CCCCN)C(=O)N[C@@H](Cc1cnc[nH]1)C(=O)N[C@@H](CC(C)C)C(=O)N[C@@H](CC(N)=O)C(=O)N[C@@H](CO)C(=O)N[C@@H](CCSC)C(=O)N[C@@H](CCC(=O)O)C(=O)N[C@@H](CCCNC(=N)N)C(=O)N[C@H](C(=O)N[C@@H](CCC(=O)O)C(=O)N[C@@H](Cc1c[nH]c2ccccc12)C(=O)N[C@@H](CC(C)C)C(=O)N[C@@H](CCCNC(=N)N)C(=O)N[C@@H](CCCCN)C(=O)N[C@@H](CCCCN)C(=O)N[C@@H](CC(C)C)C(=O)N[C@@H](CCC(N)=O)C(=O)N[C@@H](CC(=O)O)C(=O)N[C@H](C(=O)N[C@@H](Cc1cnc[nH]1)C(=O)N[C@@H](CC(N)=O)C(=O)N[C@@H](Cc1ccccc1)C(N)=O)C(C)C)C(C)C | female CD-1 mouse | serum | intravenous | 10 nmol/kg |  | 1.8
Cc1ccc2c(c1)C(=O)[C@]1(O)CCN(c3ccc4nc(C)ccc4c3)C1=N2.Cl | mouse | brain | subcutaneous | 5 mg/kg |  | ≤ 10
NCc1ccc(-c2nn(Cc3ccncc3)c3ccccc23)o1 | male CD-1 mouse | plasma | oral | 10 mg/kg |  | 30
Cc1[nH]c(C)c(S(=O)(=O)Nc2ccc(C(F)(F)F)c(Cl)c2)c1C(=O)N1CCC(F)(F)C1 | male CD-1 mouse | brain | intraperitoneal | 40 mg/kg |  | 60
COC1=CC(c2ccc[nH]2)=N/C1=C\c1[nH]c(Cc2ccc(OC(F)(F)F)cc2)cc1Cc1ccc(OC(F)(F)F)cc1 | male CD-1 mouse | liver | oral | 40 mg/kg | single dose | 240
COCC(=O)N1CCc2[nH]c3c(Cl)c(Cl)ccc3c2[C@@H]1C | C57BL/6 mouse | blood | intravenous | 1 mg/kg |  | 5
COC1=CC(c2ccc[nH]2)=N/C1=C\c1cc(Cc2ccc(OC(F)(F)F)cc2)c(C)[nH]1.Cl | male CD-1 mouse | plasma | oral | 40 mg/kg | single dose | 1440
OCc1nc2ccc(NCc3ccc(C(F)(F)F)cc3)cc2[nH]1 | male BALB/c mouse | plasma | intravenous | 1 mg/kg |  | 15
COc1ccc(C[C@H](NC(=O)[C@H](C)NC(=O)CN2CCOCC2)C(=O)N[C@@H](Cc2ccccc2)C(=O)C2(C)CO2)cc1 (stereo in doubt) | mouse | plasma | oral | 20 mg/kg | single dose | 18
OCc1ccc(-c2nn(Cc3ccccc3)c3ccccc23)o1 | male CD-1 mouse | plasma | oral | 10 mg/kg |  | 15
CCn1c(=O)c(-c2cc(NC(=O)Nc3ccccc3)c(F)cc2Br)cc2cnc(NC)cc21 | male mouse | plasma | oral | 15 mg/kg | single dose | 60
NCc1ccc(-c2nn(Cc3ccccc3)c3ccccc23)o1 | male CD-1 mouse | plasma | intraperitoneal | 30 mg/kg |  | 30
CN(C)C(=O)c1cc2cnc(Nc3ccc(-c4ccc5c(=O)cc(N6CCOCC6)oc5c4)cc3)nc2n1C1CCCC1 | BALB/c mouse | plasma | oral | 20 mg/kg |  | 24
